In ChEMBL document CHEMBL4270599, “Synthesis of a 3'-C-ethynyl-β-d-ribofuranose purine nucleoside library: Discovery of C7-deazapurine analogs as potent antiproliferative nucleosides” (Eur J Med Chem, 2018):

Columns and labels:
SK-MEL-2 = test: Cytotoxicity against human SK-MEL-2 cells after 48 hrs by SRB assay; format: functional; conditions: SK-MEL-2, 48 h
U-251 = test: Growth inhibition of human U251 cells assessed as cell growth at 10^-6 M incubated for 48 hrs by sulforhodamine B assay relative to control; format: functional; conditions: U-251, 48 h, read-out: Activity
MOLT-4 = test: Cytotoxicity against human MOLT4 cells after 48 hrs by SRB assay; format: functional; conditions: MOLT-4, 48 h
SK-MEL-5 = test: Growth inhibition of human SK-MEL-5 cells assessed as cell growth at 10^-7 M incubated for 48 hrs by sulforhodamine B assay relative to control; format: functional; conditions: SK-MEL-5, 48 h, read-out: Activity
SR = test: Growth inhibition of human SR cells assessed as cell growth at 10^-7 M incubated for 48 hrs by sulforhodamine B assay relative to control; format: functional; conditions: read-out: Activity
UO-31 [1] = test: Growth inhibition of human UO31 cells assessed as cell growth at 10^-6 M incubated for 48 hrs by sulforhodamine B assay relative to control; format: functional; conditions: UO-31, 48 h, read-out: Activity
DU-145 [2] = test: Growth inhibition of human DU145 cells assessed as cell growth at 10^-7 M incubated for 48 hrs by sulforhodamine B assay relative to control; format: functional; conditions: DU-145, 48 h, read-out: Activity
COLO 205 = test: Cytotoxicity against human COLO205 cells after 48 hrs by SRB assay; format: functional; conditions: COLO 205, 48 h
MDA-MB-435 = test: Growth inhibition of human MDA-MB-435 cells assessed as cell growth at 10^-5 M incubated for 48 hrs by sulforhodamine B assay relative to control; format: functional; conditions: MDA-MB-435, 48 h, read-out: Activity
CCRF-CEM = test: Growth inhibition of human CCRF-CEM cells assessed as cell growth at 10^-5 M incubated for 48 hrs by sulforhodamine B assay relative to control; format: functional; conditions: read-out: Activity
OVCAR-3 = test: Growth inhibition of human OVCAR3 cells assessed as cell growth at 10^-8 M incubated for 48 hrs by sulforhodamine B assay relative to control; format: functional; conditions: OVCAR-3, 48 h, read-out: Activity
OVCAR-8 = test: Cytotoxicity against human OVCAR8 cells after 48 hrs by SRB assay; format: functional; conditions: OVCAR-8, 48 h
SN12C = test: Growth inhibition of human SN12C cells assessed as cell growth at 10^-6 M incubated for 48 hrs by sulforhodamine B assay relative to control; format: functional; conditions: read-out: Activity
NCI/ADR-RES = test: Growth inhibition of human NCI/ADR-RES cells assessed as cell growth at 10^-5 M incubated for 48 hrs by sulforhodamine B assay relative to control; format: functional; conditions: read-out: Activity
KM12 = test: Growth inhibition of human KM12 cells assessed as cell growth at 10^-5 M incubated for 48 hrs by sulforhodamine B assay relative to control; format: functional; conditions: KM12, 48 h, read-out: Activity
DU-145 [3] = test: Growth inhibition of human DU145 cells assessed as cell growth at 10^-4 M incubated for 48 hrs by sulforhodamine B assay relative to control; format: functional; conditions: DU-145, 48 h, read-out: Activity
786-0 = test: Growth inhibition of human 786-0 cells assessed as cell growth at 10^-7 M incubated for 48 hrs by sulforhodamine B assay relative to control; format: functional; conditions: 786-0, 48 h, read-out: Activity
HeLa = test: Antiproliferative activity against human HeLa cells after 72 hrs by Coulter counter method; format: functional, cell-based
Procedure, shortened: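 Cell count assay in 96-well microtiter plates; (5–7.5) × 10⁴ tumor cells per well plus test compound. Cells proliferated at 37 °C in humidified CO₂-controlled atmosphere, 48 h for murine leukemia L1210, 72 h for human lymphocytic CEM and cervix carcinoma HeLa. Counted by Coulter counter; IC₅₀ is the concentration that inhibits proliferation by 50%.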

NCI-H322M = test: Growth inhibition of human NCI-H322M cells assessed as cell growth at 10^-6 M incubated for 48 hrs by sulforhodamine B assay relative to control; format: functional; conditions: read-out: Activity
Malme-3M = test: Growth inhibition of human MALME-3M cells assessed as cell growth at 10^-6 M incubated for 48 hrs by sulforhodamine B assay relative to control; format: functional; conditions: read-out: Activity
HOP-62 = test: Cytotoxicity against human HOP62 cells after 48 hrs by SRB assay; format: functional; conditions: HOP-62, 48 h
MDA-MB-231 = test: Growth inhibition of human MDA-MB-231 cells assessed as cell growth at 10^-4 M incubated for 48 hrs by sulforhodamine B assay relative to control; format: functional; conditions: MDA-MB-231, 48 h, read-out: Activity
Hs-578T = test: Growth inhibition of human Hs 578T cells assessed as cell growth at 10^-8 M incubated for 48 hrs by sulforhodamine B assay relative to control; format: functional; conditions: read-out: Activity
UO-31 [4] = test: Cytotoxicity against human UO31 cells after 48 hrs by SRB assay; format: functional; conditions: UO-31, 48 h
HUVEC = test: Antiproliferative activity against HUVEC cells after 4 days by Coulter counter method; format: cell-based; conditions: Homo sapiens, 96 h
Procedure, shortened: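 Primary HUVEC, primary HMVEC-d and the HMEC-1 line seeded at 20,000 cells/well in gelatin-coated plates in EC growth medium (EGM2). After overnight incubation, 5-fold compound dilutions added. Cells proliferated four days with compound, then trypsinized and counted by Coulter counter to derive IC₅₀.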

SF-539 = test: Growth inhibition of human SF539 cells assessed as cell growth at 10^-7 M incubated for 48 hrs by sulforhodamine B assay relative to control; format: functional; conditions: SF-539, 48 h, read-out: Activity
UACC-257 = test: Growth inhibition of human UACC257 cells assessed as cell growth at 10^-8 M incubated for 48 hrs by sulforhodamine B assay relative to control; format: functional; conditions: UACC-257, 48 h, read-out: Activity
K562 = test: Growth inhibition of human K562 cells assessed as cell growth at 10^-5 M incubated for 48 hrs by sulforhodamine B assay relative to control; format: functional; conditions: K562, 48 h, read-out: Activity
[5] = read-out: LC50 (the source's name)
[6] = read-out: pLC50 (the source's name) (converted)

## C#C[C@@]1(O)[C@@H](CO)O[C@@H](n2cc(I)c3c(N)ncnc32)[C@@H]1O
SK-MEL-2; read-out: GI50
  GI50: 177 to 321 nM
SK-MEL-2; [5]
  CC50: 7770 to 100000 nM
SK-MEL-2; read-out: TGI
  TGI: 1590 to 1950 nM
U-251
  growth at 1 µM: 6 to 9%
MOLT-4; read-out: GI50
  GI50: 48.9 to 108 nM
MOLT-4; read-out: TGI
  TGI: 831 nM
MOLT-4; [6]
  CC50: > 100000 nM
MOLT-4; read-out: pTGI (converted)
  TGI: 832 nM
SK-MEL-5
  growth at 0.1 µM: 62 to 65%
SR
  growth at 0.1 µM: 60 to 86%
UO-31 [1]
  growth at 1 µM: 20 to 28%
DU-145 [2]
  growth at 0.1 µM: 50 to 57%
COLO 205; read-out: GI50
  GI50: 44.8 to 170 nM
COLO 205; [5]
  CC50: 4780 to 6740 nM
COLO 205; read-out: TGI
  TGI: 393 to 1270 nM
MDA-MB-435
  growth at 10 µM: 3 to 4%
CCRF-CEM
  growth at 10 µM: 5 to 6%
OVCAR-3
  growth at 0.01 µM: 91 to 98%
OVCAR-8; read-out: GI50
  GI50: 42.3 to 49 nM
OVCAR-8; read-out: TGI
  TGI: 1460 to 100000 nM
OVCAR-8; [6]
  CC50: > 100000 nM
SN12C
  growth at 1 µM: 16 to 25%
NCI/ADR-RES
  growth at 10 µM: -4%
KM12
  growth at 10 µM: 3 to 12%
DU-145 [3]
  growth at 100 µM: 7 to 10%
786-0
  growth at 0.1 µM: 72 to 79%
HeLa
  IC50: 180 nM
NCI-H322M
  growth at 1 µM: 37 to 44%
Malme-3M
  growth at 1 µM: 39 to 61%
HOP-62; read-out: GI50
  GI50: 367 to 1520 nM
HOP-62; [5]
  CC50: > 100000 nM
HOP-62; read-out: TGI
  TGI: 6280 to 12000 nM
MDA-MB-231
  growth at 100 µM: 11 to 12%
Hs-578T
  growth at 0.01 µM: 78 to 87%
UO-31 [4]; read-out: GI50
  GI50: 79.1 to 103 nM
UO-31 [4]; [5]
  CC50: > 100000 nM
UO-31 [4]; read-out: TGI
  TGI: 3070 to 3300 nM
HUVEC
  IC50: 9.9 nM
SF-539
  growth at 0.1 µM: 75 to 82%
UACC-257
  growth at 0.01 µM: 89 to 91%
K562
  growth at 10 µM: 7%
